Experiments:
Format in all cases: functional
[1] = Anti-coagulation activity evaluated as activated partial thromboplastin time (APTT) determined for 25 ug/ml in pooled normal plasma
Method in brief: (§1)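 Activated partial thromboplastin time was measured in pooled normal human plasma with a commercial liquid silica-activator APTT kit. Polymer was added to the plasma, and clotting time was recorded in seconds. Plasma without polymer served as the control, and heparin was the positive control.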

[2] = Anti-coagulation activity evaluated as activated partial thromboplastin time (APTT) determined for 250 ug/ml in pooled normal plasma; method in brief: as §1
[3] = Anti-coagulation activity evaluated as activated partial thromboplastin time (APTT) of the non-sulfated compound determined for 25 ug/mL in pooled normal plasma; method in brief: as §1
[4] = Anti-coagulation activity evaluated as activated partial thromboplastin time (APTT) of the sulfated compound determined for 25 ug/mL in pooled normal plasma; method in brief: as §1

| SMILES | APTT [1] | APTT [2] | APTT [3] | APTT [4] |
| --- | --- | --- | --- | --- |
| CCC(C)C(=O)N[C@H](Cc1ccc(O)cc1)C(=O)[O-].[Na+] (stereo partly drawn) | 32 s | – | – | – |
| CCC(C)C(=O)N[C@H](CCC(=O)[O-])C(=O)[O-].[Na+].[Na+] (stereo partly drawn) | 56 s | 75 s | – | – |
| CCC(C)C(=O)N1C[C@@H](O)C[C@@H]1C(=O)O (relative stereo) | 37 s | – | – | – |
| CCC(C)C(=O)NCC(=O)O (stereo not drawn) | 40 s | – | – | – |
| CCC(C)C(=O)N[C@@H](C(=O)[O-])C(C)(C)C.[Na+] (stereo partly drawn) | 36 s | – | – | – |
| CCC(C)C(=O)N[C@H](CO)C(=O)O (stereo partly drawn) | 39 s | – | – | – |
| CCC(C)C(=O)N[C@H](CCCCN)C(=O)[O-].[Na+] (stereo partly drawn) | 33 s | – | – | – |
| CCC(C)C(=O)N[C@H](Cc1ccccc1)C(=O)[O-].[Na+] (stereo partly drawn) | 56 s | 109 s | – | – |
| CCC(C)C(=O)N[C@H](COS(=O)(=O)[O-])C(=O)[O-].[Na+].[Na+] (stereo partly drawn) | – | – | 32 s | 35 s |
| CCC(C)C(=O)N1C[C@@H](OS(=O)(=O)O)C[C@@H]1C(=O)O (stereo partly drawn) | – | – | 37 s | 100 s |
| CCC(C)C(=O)N1CC[C@H](OS(=O)(=O)O)C1 (stereo partly drawn) | – | – | 39 s | 32 s |
| CCC(C)C(=O)N1CCC[C@@H]1C(=O)[O-].[Na+] (stereo partly drawn) | 55 s | 109 s | – | – |
| CCC(C)C(=O)N[C@H](CC(C)C)C(=O)[O-].[Na+] (stereo partly drawn) | 36 s | – | – | – |
| CCC(C)C(=O)N1C[C@H](O)C[C@@H]1C(=O)O (relative stereo) | 35 s | – | – | – |
| CCC(C)C(=O)N[C@H](Cc1c[nH]cn1)C(=O)[O-].[Na+] (stereo partly drawn) | 30 s | – | – | – |
| CCC(C)C(=O)N[C@H](Cc1ccc(OS(=O)(=O)[O-])cc1)C(=O)[O-].[Na+].[Na+] (stereo partly drawn) | – | – | 35 s | 45 s |

— ChEMBL document CHEMBL1132944, “Poly(N-acryl amino acids): a new class of biologically active polyanions” (2000)
